Consider 2 molecules from ChEMBL document CHEMBL1150201, “Verbascoside isolated from Lantana camara, an inhibitor of protein kinase C” (J Nat Prod, 1991).

The source made the active and inactive calls. No cut-off for these calls is given here. Where only a bound is given, the exact number is not on record here.

For experiment [1], the system named is L1210. As to the kind of experiment: Antiproliferative activity against mouse L1210 cells after 48 hrs by coulter counting analysis. The settings on record: L1210, 48 h. The class given is functional, cell-based. An outline of the steps:
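L1210 cells seeded at 10^4 per well in DMEM with 10% fetal calf serum, 4 mM glutamine and penicillin/streptomycin, with compound added from DMSO. Grown 2 days at 37° in 5% CO₂, then counted in a Coulter counter. Cultures were logarithmically growing at plating; n = 6. IC₅₀ taken from linear regression lines.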

Experiment [2] concerns L1210. As to the kind of experiment: Cytotoxicity against mouse L1210 cells at 25 uM by MTT assay. The class given is functional, cell-based. An outline of the steps:
(§1)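 MTT colorimetric assay after Mosmann, measuring reduction of the tetrazolium to blue formazan by viable cells, read photometrically. Treated cells were compared with the same number of untreated cells.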
On the technique in general: Tetrazolium dyes change colour on reduction, which living cells bring about.

The target of experiment [3] is T1, Protein kinase C (PKC) (Rattus norvegicus) (UniProt P05696+P68403+P09216+P63319+P09215+Q64617+Q9WTQ0+P09217). As to the kind of experiment: Displacement of [gamma32P]ATP from rat brain PKC catalytic domain by competitive Lineweaver-Burke plot analysis. In outline:
(§2)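 Catalytic fragment made by incubating PKC for 10 min at 30° with 1 µg/ml trypsin, giving calcium- and lipid-independent activity. It was then assayed in the mixed-micelle histone phosphorylation assay, varying ATP or histone.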

Experiment [4] deals with T1, Protein kinase C (PKC) (Rattus norvegicus). As to the kind of experiment: Inhibition of rat brain PKC catalytic domain using histone type 3-S as substrate by noncompetitive Lineweaver-Burke plot analysis. In outline:
as §2

Experiment [5] deals with Protein kinase C (PKC). As to the kind of experiment: Inhibition of rat brain PKC using histone type 3-S as substrate by noncompetitive Lineweaver-Burke plot analysis.
Experiment [6] has as its target T1, Protein kinase C (PKC) (Rattus norvegicus). As to the kind of experiment: (§3) Inhibition of rat brain PKC by mixed micellar assay. An outline of the steps: (§4)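 PKC purified from rat brain, 0.5 µg per tube. Medium was 20 mM Tris/HCl pH 7.5, 10 mM MgCl₂, 200 µg/ml histone IIIS, micelles of 700 µM phosphatidylserine and 180 µM 1,2-dioleine in 0.3% Triton X-100, 0.2 mM CaCl₂, 100 µM ATP with [γ-³²P]-ATP and compound in DMSO. After 3 min at 30°, TCA-precipitated material was filtered and counted. Activity without micelles/CaCl₂ subtracted; 6 replicates.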

Experiment [7] addresses Protein kinase C (PKC). The description is as §3. In outline: as §4
Experiment [8] has as its system L1210. As to the kind of experiment: Cytotoxicity against mouse L1210 cells at 10 uM by MTT assay. The class given is functional, cell-based. An outline of the steps:
as §1

Experiment [9] deals with Protein kinase C (PKC). As to the kind of experiment: Inhibition of rat brain PKC catalytic domain by mixed micellar assay. An outline of the steps:
as §2

In experiment [10] the target is T1, Protein kinase C (PKC) (Rattus norvegicus). As to the kind of experiment: Displacement of [3H]PDBu from rat brain PKC at 1 mM by scintillation counting. An outline of the steps:
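PKC incubated 1 h at 30° in 250 µl of 50 mM Tris/HCl pH 7.4 with 1 mM CaCl₂, 39.2 nM [³H]-PDBu and 50 µg/ml PKC, plus compound. Nonspecific binding defined with 100-fold excess unlabelled PDBu. Diluted with ice-cold buffer, filtered on glass fiber, washed 3 times, bound radioactivity by scintillation counting.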
(Displacement assays read how much labelled ligand stays bound in the presence of the test substance.)

Experiment [11] has as its target Protein kinase C (PKC). As to the kind of experiment: Displacement of [gamma32P]ATP from rat brain PKC by competitive Lineweaver-Burke plot analysis. In outline:
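Rat brain PKC (0.5 µg) in the mixed-micelle assay with histone fixed at 200 µg/ml and ATP varied. Inhibitor levels were 0, 5, 10 and 15 µM. Data were analysed as double-reciprocal plots. Apparent Ki came from line intersections by unweighted least-squares fit.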

Experiment [12] can be described thus: Inhibition of PKA at 100 uM.
Another experiment has as its system LSTRA. As to the kind of experiment: Inhibition of protein tyrosine kinase in mouse LSTRA cells assessed as formation of [32P]phosphotyrosine at 100 uM by gel electrophoresis. The class given is cell-based.

On to `C[C@H]1CNCCN1S(=O)(=O)c1cccc2cnccc12`, for which, in the experiment on L1210 [1], half-maximal inhibition (IC50) required 23.5 µM. The result in the experiment on L1210 [2] was inactive.

For `C[C@@H]1O[C@@H](O[C@@H]2[C@@H](O)[C@H](OCCc3ccc(O)c(O)c3)O[C@H](CO)[C@H]2OC(=O)/C=C/c2ccc(O)c(O)c2)[C@H](O)[C@H](O)[C@H]1O` [ACETOSIDE], the result in experiment [3] and in experiment [4] was Active. Moreover, the Ki – broadly, the equilibrium dissociation constant of an inhibitor or competing ligand from its target – at Protein kinase C (PKC) [5] amounted to 28 µM; on Protein kinase C (PKC) [11], 22 µM. Further, in [6], the Activity result is “Dose-dependent effect”. Further, the IC50 – broadly, the concentration at which inhibition is half-maximal – came to 25 µM against Protein kinase C (PKC) [7], 13 µM with L1210 [1] and 21 µM on Protein kinase C (PKC) [9]. Besides, the outcome in the experiment on L1210 [8] was inactive. The inhibition (as a rule, the share of the control response that was lost under treatment) in experiment [10] was 9%; in experiment [12] it was < 10%; with LSTRA, < 10%.
